Experimental data from different studies.
Lines come from different studies, so protocols differ.
Palmitoyl-protein thioesterase 1: Palmitoyl-protein thioesterase 1 (Homo sapiens, UniProt P50897)
Transmembrane protease serine 6: Transmembrane protease serine 6 (Homo sapiens, UniProt Q8IU80)

SMILES | target | assay | conditions | quantity | result
Cc1cc([C@@H](C)Nc2ccccc2C(=O)O)c2nc(N3CCC(F)(F)CC3)c(C#N)c(=O)n2c1 | Mitogen-activated protein kinase 8 (MAPK8, Homo sapiens, UniProt P45983) | binding, competition with immobilised ligand | 10 µM | remaining binding | 100%
O=C1C=C2CC3(O)COc4cc(O)ccc4C3=C2C=C1O (stereo not drawn) | Palmitoyl-protein thioesterase 1 | enzyme activity, inhibitor | 625 µM | inhibition | 29.3%
Cc1ccc2c(-c3cc4c(CN5CCN(Cc6ccccn6)CC5)cnc(C)c4o3)cc(=O)oc2c1 | Epidermal growth factor receptor (EGFR, Homo sapiens, UniProt P00533, C797S/L858R/T790M) | enzyme activity, inhibitor, ADP detection | 1 µM | inhibition | 75%
C=CCc1ccc(O)c(OC)c1 | Palmitoyl-protein thioesterase 1 | enzyme activity, inhibitor | 834 µM | inhibition | 11.7%
COc1cc(-c2cncc3c2CN(C)Cc2cc(N4CCNCC4)ccc2-3)cc(OC)c1OC | Wee1-like protein kinase (WEE1, Homo sapiens, UniProt P30291) | enzyme activity, inhibitor | 1 µM | remaining activity | 95%
CC(=O)O[C@@]12CO[C@@H]1C[C@H](O)[C@@]1(C)C(=O)[C@H](O)C3=C(C)[C@@H](OC(=O)[C@H](O)[C@@H](NC(=O)OC(C)(C)C)c4ccccc4)C[C@@](O)([C@@H](OC(=O)c4ccccc4)[C@H]21)C3(C)C | Palmitoyl-protein thioesterase 1 | enzyme activity, inhibitor | 125 µM | inhibition | 10.3%
CC[C@H](NC(=O)[C@H](Cc1cscn1)NC(=O)CCc1ccccc1)C(=O)N[C@@H](CCCNC(=N)N)C(=O)c1nc2ccccc2s1 | Transmembrane protease serine 6 | enzyme activity, inhibitor | 0.1 µM | remaining activity | 20 to 50%
C=C1CC[C@H]2C(=C)CC[C@H]3C(=C)C(=O)O[C@@H]3[C@@H]12 | Palmitoyl-protein thioesterase 1 | enzyme activity, inhibitor | 125 µM | inhibition | 4.92%
C=CC(=O)N1CCC(COCC(=O)N2CCN(c3nc(-c4cnc(N)nc4C(F)F)nc(N4CCOC[C@@H]4C)n3)CC2)CC1 | Serine/threonine-protein kinase B-raf (BRAF, Homo sapiens, UniProt P15056, V600E) | binding, competition with immobilised ligand | 1 µM | remaining binding | 81%
N=C(N)NCCC[C@H](NC(=O)C1(NC(=O)[C@H](Cc2cscn2)NC(=O)CCc2ccccc2)CC1)C(=O)c1nc2ccccc2s1 | Transmembrane protease serine 6 | enzyme activity, inhibitor | 0.1 µM | remaining activity | 60%
Cc1ncc(CNCc2ccco2)c2cc(-c3cc(=O)oc4cc5c(cc34)CCC5)oc12 | Epidermal growth factor receptor (EGFR, Homo sapiens, UniProt P00533) | enzyme activity, inhibitor, ADP detection | 1 µM | inhibition | 0 to 40%
N=C(N)NCCC[C@H](NC(=O)[C@H](Cc1cccc(I)c1)NC(=O)[C@H](Cc1cscn1)NC(=O)CCc1ccccc1)C(=O)c1nc2ccccc2s1 | Transmembrane protease serine 6 | enzyme activity, inhibitor | 0.1 µM | remaining activity | 92%
CC(C)C[C@@H](C(=O)N[C@H](C(=O)OC1CCCC1)c1ccccc1)[C@H](O)C(=O)NO | Palmitoyl-protein thioesterase 1 | enzyme activity, inhibitor | 625 µM | inhibition | 8.02%
C[C@H](O)[C@@H](NC(=O)[C@H](Cc1cscn1)NC(=O)CCc1ccccc1)C(=O)N[C@@H](CCCNC(=N)N)C(=O)c1nc2ccccc2s1 | Transmembrane protease serine 6 | enzyme activity, inhibitor | 0.1 µM | remaining activity | 10%
CNc1ncc2c(/C=C/C(=O)N3CCC(OC)CC3)nn(Cc3cccc(C(F)(F)F)c3)c2n1 | Serine/threonine-protein kinase B-raf (BRAF, Homo sapiens, UniProt P15056) | enzyme activity, inhibitor, radiometric | 1 µM | remaining activity | 79%
N=C(N)NCCC[C@H](NC(=O)[C@H](Cc1ccc2ccccc2c1)NC(=O)[C@H](Cc1cscn1)NC(=O)CCc1ccccc1)C(=O)c1nc2ccccc2s1 | Transmembrane protease serine 6 | enzyme activity, inhibitor | 0.1 µM | remaining activity | 8%
C=C1C(=O)O[C@@H]2/C=C(\C)CC/C=C(\C)CC[C@@H]12 | Palmitoyl-protein thioesterase 1 | enzyme activity, inhibitor | 125 µM | inhibition | 6.21%
CC(C)(C)[C@H](NC(=O)[C@H](Cc1cscn1)NC(=O)CCc1ccccc1)C(=O)N[C@@H](CCCNC(=N)N)C(=O)c1nc2ccccc2s1 | Transmembrane protease serine 6 | enzyme activity, inhibitor | 0.1 µM | remaining activity | 55%
COc1ccc2[nH]cc(CCNC(C)=O)c2c1 | Palmitoyl-protein thioesterase 1 | enzyme activity, inhibitor | 125 µM | inhibition | 8.97%
Cc1ncc(CN2CCc3ccccc3C2)c2cc(C(=O)c3ccc4c(c3)OCCO4)oc12 | Epidermal growth factor receptor (EGFR, Homo sapiens, UniProt P00533, L858R/T790M) | enzyme activity, inhibitor, ADP detection | 1 µM | inhibition | 65 to 75%
CCC[C@H](NC(=O)[C@H](Cc1cscn1)NC(=O)CCc1ccccc1)C(=O)N[C@@H](CCCNC(=N)N)C(=O)c1nc2ccccc2s1 | Transmembrane protease serine 6 | enzyme activity, inhibitor | 0.1 µM | remaining activity | 30%
